Results on 6 molecules are retold here after ChEMBL document CHEMBL2062505, “Thermodynamic Investigation of Inhibitor Binding to 1-Deoxy-D-Xylulose-5-Phosphate Reductoisomerase” (ACS Med Chem Lett, 2012).

The test system of assay [1] is Mycobacterium tuberculosis. Put plainly: Binding affinity to Mycobacterium tuberculosis DXR by isothermal titration […] assay in presence of 2 mM NADPH and 150 mM NaCl at 279 K and pH 7.6. In general terms: Isothermal titration calorimetry measures the heat released or taken up as one component is titrated into another.
Assay [2] in a line: Inhibition of Mycobacterium tuberculosis DXR using DXP as substrate preincubated for 5 mins.
The test system of assay [3] is Escherichia coli. Put plainly: Binding affinity to Escherichia coli DXR by isothermal titration […] assay in presence of 2 mM NADPH and 150 mM NaCl at 279 K and pH 7.6 and Mg2+. The procedure, abridged: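 Isothermal titration calorimetry of inhibitor titrated into E. coli DXR at 279 K, pH 7.6, with 2 mM NADPH, 150 mM NaCl and Mg2+. Ka and ΔH come from fitted titration curves, with ΔG and ΔS derived from them. Kd is taken as the inverse of Ka.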

Assay [4] is described as follows: Inhibition of His6-tagged Plasmodium falciparum DXR expressed in Escherichia coli M15 using DXP as substrate preincubated for 5 mins.
In assay [5] the test system is Plasmodium falciparum. Kind of assay: Binding affinity to His6-tagged Plasmodium falciparum DXR expressed in Escherichia coli M15 by isothermal titration […] assay in presence of 2 mM NADPH and 150 mM NaCl at 279 K and pH 7.6. In outline: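 PfDXR gene cloned into pQE30, expressed in E. coli M15, and purified as His6-tagged protein. ITC run at 279 K, pH 7.6, with 2 mM Mn2+ and 2 mM NADPH. Ka and ΔH come from curve fitting, with Kd as the inverse of Ka.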

Assay [6] in a line: Inhibition of Escherichia coli DXR using DXP as substrate preincubated for 5 mins.
The subject of assay [7] is Escherichia coli. Put plainly: Binding affinity to Escherichia coli DXR by isothermal titration […] assay in presence of 2 mM NADPH and 150 mM NaCl at 279 K and pH 8.5. The procedure, abridged:
(§1)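 Isothermal titration calorimetry of inhibitor binding to E. coli DXR, run at 279 K with 2 mM NADPH and 150 mM NaCl. Titrations were done with Mg2+ or Mn2+ present, or with no divalent metal ion. Fitted curves gave ΔH and Ka, with ΔG and ΔS derived from them. Kd was taken as the inverse of Ka.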

The test system of assay [8] is Escherichia coli. Put plainly: Binding affinity to Escherichia coli DXR by isothermal titration […] assay in presence of 2 mM NADPH and 150 mM NaCl at 279 K and pH 7.6. The procedure, abridged:
as §1

Assay [9] relates to Escherichia coli. Put plainly: Binding affinity to Escherichia coli DXR by isothermal titration […] assay in presence of 2 mM NADPH and 150 mM NaCl at 279 K and pH 7.6 and Mn2+. In outline:
(§2)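 Heat of inhibitor binding to E. coli DXR (EcDXR) was measured by isothermal titration calorimetry and fitted to binding curves. The fit gave the association constant Ka (M–1) and ΔH, with ΔG and ΔS also reported. Kd was taken as the inverse of Ka. The divalent metal ion (Mg2+ or Mn2+) was included in the titration.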

Assay [10] concerns Escherichia coli. Put plainly: Binding affinity to Escherichia coli DXR by isothermal titration […] assay in presence of 2 mM NADPH and 150 mM NaCl at 279 K and pH 8.5 and Mg2+. The procedure, abridged:
as §2

As to `O=P(O)(O)Cc1ccc(-c2ccccc2)cn1`, the Ka in assay [1] stood at 4.44 ×10⁵ /M; in assay [3], 4.83 ×10⁵ /M; in [5], 4.67 ×10⁵ /M. In addition, the Ki – broadly, the dissociation constant of the complex between target and ligand, obtained from inhibition or displacement – in assay [2] came out at 3.2 µM; in [4] it was 1.1 µM; in assay [6] it was 0.42 µM.

Turning to `O=CN(O)CCC(c1ccc(Cl)c(Cl)c1)P(=O)(O)O` (centres undefined), the Ka in assay [1] was 2.08 ×10⁶ /M; in [3], 3.03 ×10⁶ /M; in assay [5] it was 3.13 ×10⁶ /M. Besides, the figures for the Ki in assay [2], in assay [4] and in assay [6] were 1.2 µM, 0.015 µM and 0.058 µM, respectively.

On to `O=c1ccc(-c2ccccc2)cn1O` [1-HYDROXY-5-PHENYLPYRIDIN-2(1H)-ONE], for which the Ka in assay [1] was found to be 3.42 ×10⁵ /M; in assay [7], 2.55 ×10⁵ /M; in assay [3] it was 1.72 ×10⁵ /M; in assay [8], 2.87 ×10⁵ /M; in [5] it was 2.69 ×10⁵ /M. Further, the inhibition constant (Ki) was 21.8 µM in assay [2], 14.6 µM in assay [4] and 0.7 µM in assay [6].

Take `O=CN(O)CCCP(=O)(O)O` [FOSMIDOMYCIN]: the Ka in assay [1] was 3.45 ×10⁶ /M; in assay [9], 7.35 ×10⁶ /M; in [10], 5.6 ×10⁶ /M; in assay [3], 6.67 ×10⁶ /M; in assay [5], 1.28 ×10⁷ /M.

On to `CC(=O)N(O)CCCP(=O)(O)O` [FR-900098], for which the values for the Ka in [1], in assay [3] and in assay [5] were 1.79 ×10⁶ /M, 7.14 ×10⁶ /M and 1.28 ×10⁷ /M, respectively. Further, the Ki in assay [2] was found to be 0.13 µM; in [4], 0.011 µM; in [6], 0.019 µM.

`O=P(O)(O)Cc1ccccn1` [PYRIDIN-2-YLMETHYLPHOSPHONIC ACID]: the Ka is 6.29 ×10⁵ /M in [1]; 4.89 ×10⁵ /M in assay [7]; 4.93 ×10⁵ /M in assay [3]; 4.31 ×10⁵ /M in assay [8]; 8.77 ×10⁵ /M in assay [5]. The Ki in assay [2] worked out at 1.6 µM; in [4], 3.3 µM; in assay [6], 2.3 µM.
